We go through two compounds from article PMC3770484 (European journal of medicinal chemistry, 2013).

Assay [1] concerns tubulin (colchicine site). The assay is described as follows: Inhibition of [3H]colchicine binding to tubulin. The note with it: tubulin 1 μM, [3H]colchicine 5 μM, 10 min at 37 °C, ± SD. The method, boiled down: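 Tritiated colchicine (5.0 μM) incubated with 1.0 μM tubulin and test compound at 5.0 or 1.0 μM for 10 min at 37 °C. At this point about 40-60% of maximum colchicine binding occurs in controls. Percent inhibition of binding reported. Compounds inhibiting by more than 80% at 5 μM were retested at 1 μM.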

Assay [2] concerns human tumor cell line panel (A549, KB, KBvin, and DU145). The assay is described as follows: SRB cytotoxicity, range over the whole HTCL panel. The assay is classed as cell-based. To be noted: read-out: GI50 range over HTCL panel. In short, it runs like this: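 Sulforhodamine B growth assay on human A-549, KB, DU145 and KBvin lines; KBvin is a vincristine-resistant, P-gp-expressing KB subline. Paclitaxel served as reference.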

SMILES strings stand for the structures.

With `COc1ccc(/C=C\c2cc(OC)c(OC)c(OC)c2)cc1O` [CA4, combretastatin A-4], the “Inhibition of colchicine binding (%) inhibition” value in assay [1] (inhibitor at 1 μM) is 90 ± 0.2%; in assay [1] (inhibitor at 5 μM), 98 ± 0.6%.
In the case of `COc1ccc2c(c1)CCCN2c1nc(Cl)nc2ccccc12` [Compound 6d, N-(2′-Chloroquinazol-4′-yl)-6-methoxy-1,2,3,4-tetrahydroquinoline], in assay [2], the GI50 is 1.5 to 1.7 nM.

The GI50 is the concentration at which growth is held to half of that of the control.
